Measured values as given in ChEMBL document CHEMBL1641438, “In vitro efficacy of 7-benzylamino-1-isoquinolinamines against Plasmodium falciparum related to the efficacy of chalcones” (Bioorg Med Chem Lett, 2011).
pIC50: −log10 of the molar value. Active and inactive are the calls of the source. The rule behind the calls is not given here.

Tests used:
Plasmodium falciparum [1] = test: Antimalarial activity against multidrug-resistant Plasmodium falciparum TM91C235 assessed as inhibition of [3H]hypoxanthine uptake; type: functional, organism-based
Plasmodium falciparum [2] = test: Antimalarial activity against mefloquine-resistant, chloroquine-sensitive Plasmodium falciparum D6 assessed as inhibition of [3H]hypoxanthine uptake; type: functional, organism-based
Plasmodium falciparum [3] = test: Antimalarial activity against multidrug-resistant Plasmodium falciparum TM91C235 assessed as inhibition of [3H]hypoxanthine uptake in presence of 1 mM folinic acid; type: functional, organism-based
Outline: (§1)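 Folinic acid reversal assay, adapted from a folic acid reversal method and run in normal plasma, to rule out DHFR inhibition. Parasite growth inhibition (IC50) is measured with 1 mM folinic acid present and compared with the IC50 obtained without folinic acid.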

Plasmodium falciparum [4] = test: Resistance index, ratio of IC50 for chloroquine-resistant, mefloquine-sensitive Plasmodium falciparum W2 to IC50 for mefloquine-resistant, chloroquine-sensitive Plasmodium falciparum D6; type: functional
Plasmodium falciparum [5] = test: Antimalarial activity against mefloquine-resistant, chloroquine-sensitive Plasmodium falciparum D6 assessed as inhibition of [3H]hypoxanthine uptake in presence of 1 mM folinic acid; type: functional, organism-based; outline: as §1
Plasmodium falciparum [6] = test: Resistance index, ratio of IC50 for Plasmodium falciparum multidrug-resistant TM91C235 to IC50 for mefloquine-resistant, chloroquine-sensitive Plasmodium falciparum D6; type: functional
Plasmodium falciparum [7] = test: Antimalarial activity against chloroquine-resistant, mefloquine-sensitive Plasmodium falciparum W2 assessed as inhibition of [3H]hypoxanthine uptake; type: functional, organism-based

| Compound | pIC50 (Plasmodium falciparum [1]) | pIC50 (Plasmodium falciparum [2]) | Activity (Plasmodium falciparum [3]) | Ratio IC50 (Plasmodium falciparum [4]) | Activity (Plasmodium falciparum [5]) | Ratio IC50 (Plasmodium falciparum [6]) | pIC50 (Plasmodium falciparum [7]) |
| --- | --- | --- | --- | --- | --- | --- | --- |
| Cl.Cl.Cl.Nc1nccc2ccc(NCc3ccc(Cl)cc3)cc12 | 6.69 | 7.13 | Active | 5.67 | Active | 2.78 | 6.38 |
| Nc1nc(N)c2cc(NCc3cccc(Br)c3)ccc2n1 | 7.68 | > 9.85 | – | 14.6 | – | 147 | 8.68 |
| Cl.Cl.Cl.Cl.Nc1nccc2ccc(NCc3ccc(Cl)c(Cl)c3)cc12 | 6.95 | 7.16 | – | 6.58 | – | 1.6 | 6.34 |
| CCc1nc(N)nc(N)c1-c1ccc(Cl)cc1 | – | – | inactive | – | inactive | – | – |
| OC(c1cc(C(F)(F)F)nc2c(C(F)(F)F)cccc12)C1CCCCN1 (configuration not stated) [MEFLOQUINE] | 7.43 | 7.70 | – | 0.289 | – | 1.85 | – |
| Cl.Cl.Nc1nccc2ccc(NCc3cccc(C(F)(F)F)c3)cc12 | 7.14 | 7.30 | – | 5.2 | – | 1.44 | 6.59 |
| Cl.Cl.Cl.Nc1nccc2ccc(NCc3cccc(Cl)c3)cc12 | 6.80 | 7.19 | Active | 5.55 | Active | 2.44 | 6.44 |
| Cl.Cl.Nc1nccc2ccc(NCc3cccc(Br)c3)cc12 | 6.85 | 6.99 | – | 4.09 | – | 1.38 | 6.38 |
| Cl.Cl.Nc1nccc2ccc(NCc3ccccc3)cc12 | 6.31 | 6.67 | – | 6.59 | – | 2.29 | 5.85 |
| CCN(CC)CCCC(C)Nc1ccnc2cc(Cl)ccc12 (configuration not stated) | – | – | Active | – | Active | – | – |
